ChEMBL document CHEMBL4364354, “A Bioreductive Prodrug of Cucurbitacin B Significantly Inhibits Tumor Growth in the 4T1 Xenograft Mice Model” (ACS Med Chem Lett, 2019)
Activity calls are given as the source filed them. No cut-off for these calls is given here.

Assays:
MCF7 [1] = test: Cytotoxicity against human MCF7 cells assessed as reduction in cell viability incubated for 48 hrs by MTT assay; assay type: functional, cell-based; conditions: for IC50: MCF7, 48 h
How it was run: (§1)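 MTT assay on MCF-7 breast cancer cells and noncancerous Vero cells, with tamoxifen as positive control. One MCF-7 arm was pretreated with the NQO1 inhibitor dicoumarol. IC50 values are from three experiments. Cytotoxicity index is the IC50 of the prodrug in Vero cells relative to the parent cucurbitacin B IC50 in Vero cells.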

Vero = test: Cytotoxicity against African green monkey Vero cells assessed as reduction in cell viability incubated for 48 hrs by MTT assay; assay type: cell-based; conditions: Chlorocebus sabaeus; how it was run: as §1
MCF7 [2] = test: Cytotoxicity against human MCF7 cells assessed as reduction in cell viability incubated for 48 hrs in presence of NQO1 inhibitor dicoumarol by MTT assay; assay type: functional, cell-based; conditions: MCF7, 48 h; how it was run: as §1
[3] = Toxicity in BALB/c mouse implanted with mouse 4T1 cells assessed as death at 3 mg/kg/day, ip measured after 1 day; assay type: organism-based; conditions: in vivo, 24 h
How it was run: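 BALB/c mice carrying 4T1 breast cancer cell tumours received the test agent once a day, dosed in mg/kg/d. An untreated control group ran alongside. Tumour volume and body weight were followed over the treatment period, survival was recorded after dosing began, and tumours were excised and weighed after sacrifice.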

[4] = Stability of the compound in DMEM medium with 10% FBS incubated for 72 hrs by HPLC analysis
How it was run: (§2)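 Prodrugs were held in DMEM with 10% FBS for up to 72 h. The fraction of intact compound remaining over time was followed by HPLC.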

[5] = Stability of the compound in DMEM medium with 10% FBS assessed as compound remaining incubated for 24 hrs by HPLC analysis; how it was run: as §2
[6] = Cytotoxicity index, ratio of compound IC50 to cucurbitacin B IC50 for cytotoxicity against African green monkey Vero cells by MTT assay; assay type: cell-based; conditions: chlorocebus sabaeus, read-out: Ratio IC50; how it was run: as §1
[7] = Drug uptake in human MCF7 cells assessed as compound remaining in culture medium at 25 uM incubated for 24 hrs by HPLC analysis; assay type: ADME, cell-based; conditions: mcf7, 24 h
How it was run: (§3)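 MCF-7 cells were exposed to 25 μM prodrug for 24 h, then lysed. Prodrug concentrations in culture medium and in cell lysate were measured by HPLC against a calibration curve.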

[8] = target: T1, NAD(P)H dehydrogenase [quinone] 1 (Homo sapiens, UniProt P15559); test: Prodrug activation in human MCF7 cells assessed as NQO1-mediated CuB release in cell lysate at 25 uM incubated for 24 hrs by HPLC analysis; assay type: subcellular; conditions: mcf7, 24 h
T1 sequence (P15559 whole entry): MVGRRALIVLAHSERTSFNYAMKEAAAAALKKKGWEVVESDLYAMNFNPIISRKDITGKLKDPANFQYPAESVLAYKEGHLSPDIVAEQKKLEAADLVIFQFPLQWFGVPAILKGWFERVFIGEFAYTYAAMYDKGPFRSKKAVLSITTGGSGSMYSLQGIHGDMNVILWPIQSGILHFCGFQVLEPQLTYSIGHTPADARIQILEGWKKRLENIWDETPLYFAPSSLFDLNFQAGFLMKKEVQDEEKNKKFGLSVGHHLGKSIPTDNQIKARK

[9] = target: T1, NAD(P)H dehydrogenase [quinone] 1; test: Prodrug activation in human MCF7 cells assessed as NQO1-mediated CuB release at 25 uM incubated for 24 hrs by HRMS analysis; assay type: cell-based; conditions: mcf7, 24 h
[10] = target: T1, NAD(P)H dehydrogenase [quinone] 1; test: Prodrug activation in human MCF7 cells assessed as NQO1-mediated cucurbitacin B formation by ESI-TOFMS analysis; assay type: cell-based
[11] = target: T1, NAD(P)H dehydrogenase [quinone] 1; test: Prodrug activation in human MCF7 cells assessed as appearance of extended m/z range to 1000 at 25 uM measured after 24 hrs by HRMS analysis; assay type: cell-based; conditions: mcf7, 24 h
[12] = target: T1, NAD(P)H dehydrogenase [quinone] 1; test: Prodrug activation in human MCF7 cells assessed as NQO1-mediated 6-hydroxy-4,4,5,7,8-pentamethylchroman-2-one formation at 25 uM incubated for 24 hrs by HRMS analysis; assay type: cell-based; conditions: mcf7, 24 h
[13] = Drug uptake in human MCF7 cell lysate at 25 uM incubated for 24 hrs by HPLC analysis; assay type: ADME, subcellular; conditions: mcf7, 24 h; how it was run: as §3
[14] = target: T1, NAD(P)H dehydrogenase [quinone] 1; test: (§4) Prodrug activation in human MCF7 cells assessed as NQO1-mediated ((R)-6-((2S,8S,9R,10R,13R,14S,16R,17R)-2-(3-aminopropylcarbamoyloxy)-16-hydroxy-4,4,9,13,14-pentamethyl-3,11-dioxo-2,3,4,7,8,9,10,11,12,13,14,15,16,17-tetradecahydro-1H-cyclopenta[a]phenanthren-17-yl)-6-hydroxy-2-methyl-5-oxohept-3-en-2-yl acetate formation at 25 uM incubated for 24 hrs by HRMS analysis; assay type: cell-based; conditions: mcf7, 24 h
[15] = target: T1, NAD(P)H dehydrogenase [quinone] 1; test: as §4, with “acetate metabolite” for “acetate”, “HPLC” for “HRMS”; assay type: ADME, cell-based; conditions: mcf7, 24 h
[16] = target: T1, NAD(P)H dehydrogenase [quinone] 1; test: Prodrug activation in human MCF7 cell lysate assessed as NQO1-mediated tetrahydropyrimidin-2(1H)-one formation at 25 uM incubated for 24 hrs by HPLC analysis; assay type: subcellular; conditions: mcf7, 24 h
[17] = target: T1, NAD(P)H dehydrogenase [quinone] 1; test: Prodrug activation in human MCF7 cells assessed as NQO1-mediated ((R)-6-((2S,8S,9R,10R,13R,14S,16R,17R)-2-(3-aminopropylcarbamoyloxy)-16-hydroxy-4,4,9,13,14-pentamethyl-3,11-dioxo-2,3,4,7,8,9,10,11,12,13,14,15,16,17-tetradecahydro-1H-cyclopenta[a]phenanthren-17-yl)-6-hydroxy-2-methyl-5-oxohept-3-en-2-yl acetate formation by ESI-TOFMS analysis; assay type: cell-based
[18] = Prodrug activation in human MCF7 cell cultured in DMEM medium with 10% FBS at 25 uM incubated for 24 hrs by HPLC analysis; assay type: cell-based; conditions: mcf7, 24 h
4T1 [19] = test: Antitumor activity against mouse 4T1 cells implanted in BALB/c mouse assessed as tumor growth inhibition at 5 mg/kg/day, ip for 2 weeks measured daily during compound dosing by digital caliper method relative to control; assay type: functional; conditions: 4T1, ip, 336 h, read-out: TGI
[20] = Toxicity in BALB/c mouse implanted with mouse 4T1 cells assessed as body weight at 5 mg/kg/day, ip for 2 weeks measured during compound dosing (reference value: -1.48 %); assay type: organism-based; conditions: in vivo, 336 h
[21] = target: T1, NAD(P)H dehydrogenase [quinone] 1; test: (§5) Prodrug activation in human MCF7 cells assessed as NQO1-mediated (R)-6-hydroxy-6-((2S,8S,9R,10R,13R,14S,16R,17R)-16-hydroxy-4,4,9,13,14-pentamethyl-2-(methyl(3-(methylamino)propyl)carbamoyloxy)-3,11-dioxo 2,3,4,7,8,9,10,11,12,13,14,15,16,17-tetradecahydro-1H-cyclopenta[a]phenanthren-17-yl)-2-methyl-5-oxohept-3-en-2-yl acetate metabolite formation at 25 uM incubated for 24 hrs by HPLC analysis; assay type: ADME, cell-based; conditions: mcf7, 24 h
4T1 [22] = test: Antitumor activity against mouse 4T1 cells xenografted in BALB/c mouse assessed as tumor weight at 3 to 10 mg/kg/day, ip for 2 weeks (reference value: 500 to 700 mg); assay type: functional
[23] = Toxicity in BALB/c mouse implanted with mouse 4T1 cells assessed as body weight at 3 mg/kg/day, ip for 2 weeks measured daily during compound dosing (reference value: -1.48 %); assay type: organism-based; conditions: in vivo, 336 h
[24] = Toxicity in BALB/c mouse implanted with mouse 4T1 cells assessed as body weight at 10 mg/kg/day, ip for 2 weeks measured daily during compound dosing (reference value: -1.48 %); assay type: organism-based; conditions: in vivo, 336 h
[25] = target: T1, NAD(P)H dehydrogenase [quinone] 1; test: as §5, with “acetate” for “acetate metabolite”, “HRMS” for “HPLC”; assay type: cell-based; conditions: mcf7, 24 h
4T1 [26] = test: Antitumor activity against mouse 4T1 cells implanted in BALB/c mouse assessed as tumor growth inhibition at 3 to 10 mg/kg/day, ip for 2 weeks measured daily during compound dosing by digital caliper method; assay type: functional, organism-based
[27] = target: T1, NAD(P)H dehydrogenase [quinone] 1; test: Prodrug activation in human MCF7 cell lysate assessed as NQO1-mediated 1,3-dimethyltetrahydropyrimidin-2(1H)-one formation at 25 uM incubated for 24 hrs by HPLC analysis; assay type: subcellular; conditions: mcf7, 24 h
[28] = target: T1, NAD(P)H dehydrogenase [quinone] 1; test: Prodrug activation in human MCF7 cells assessed as NQO1-mediated (R)-6-hydroxy-6-((2S,8S,9R,10R,13R,14S,16R,17R)-16-hydroxy-4,4,9,13,14-pentamethyl-2-(methyl(3-(methylamino)propyl)carbamoyloxy)-3,11-dioxo 2,3,4,7,8,9,10,11,12,13,14,15,16,17-tetradecahydro-1H-cyclopenta[a]phenanthren-17-yl)-2-methyl-5-oxohept-3-en-2-yl acetate formation by ESI-TOFMS analysis; assay type: cell-based

Drug metabolism [8]	Drug metabolism [9]	Drug metabolism [10]	Drug metabolism [11]	Drug metabolism [12]	Drug uptake [13]	Compound	IC50 (MCF7 [1]) [µM]	IC50 (Vero) [µM]	IC50 (MCF7 [2]) [µM]	Stability [4]	Stability [5] [%]	selectivity ratio [6]	inhibition (MCF7 [1])	Activity (Vero)	also measured
–	–	–	–	–	–	CC(=O)OC(C)(C)/C=C/C(=O)[C@](C)(O)[C@H]1[C@H](O)C[C@@]2(C)[C@@H]3CC=C4[C@@H](C[C@H](O)C(=O)C4(C)C)[C@]3(C)C(=O)C[C@]12C	12	0.04	9.72	–	–	–	–	–	Activity [3]: Toxic
Metabolite_Detected	Metabolite_Detected	Metabolite_Detected	Metabolite_Notdetected	Metabolite_Detected	Not Active	CC(=O)OC(C)(C)/C=C/C(=O)[C@](C)(O)[C@H]1[C@H](O)C[C@@]2(C)[C@@H]3CC=C4[C@@H](C[C@H](OC(=O)CC(C)(C)C5=C(C)C(=O)C(C)=C(C)C5=O)C(=O)C4(C)C)[C@]3(C)C(=O)C[C@]12C	16.6	0.07	> 100	Stable	> 90	1.75	–	–	Drug uptake [7]: 6.21 µM
–	–	–	–	–	–	Cc1c2ccncc2c(C)c2c1[nH]c1ccccc12 [ELLIPTECINE]	–	4.06	–	–	–	–	–	–	–
Metabolite_Detected	Metabolite_Detected	Metabolite_Detected	Metabolite_Notdetected	Metabolite_Detected	Not Active	CC(=O)OC(C)(C)/C=C/C(=O)[C@](C)(O)[C@H]1[C@H](O)C[C@@]2(C)[C@@H]3CC=C4[C@@H](C[C@H](OC(=O)NCCCNC(=O)CC(C)(C)C5=C(C)C(=O)C(C)=C(C)C5=O)C(=O)C4(C)C)[C@]3(C)C(=O)C[C@]12C	15.4	1.87	> 100	Stable	> 90	46.8	–	–	Drug metabolism [14]: Metabolite_Detected; Drug metabolism [15]: Metabolite_Detected; Drug metabolism [16]: Metabolite_Notdetected; Drug metabolism [17]: Metabolite_Detected; Drug metabolism [18]: Metabolite_Detected
–	–	–	–	–	–	Cc1c(C)c2c(c(C)c1O)C(C)(C)CC(=O)O2	–	–	–	–	–	–	inactive	Non-Toxic	–
–	–	–	–	–	–	O=C1NCCCN1	–	–	–	–	–	–	inactive	Non-Toxic	–
–	–	–	–	–	–	CN1CCCN(C)C1=O	–	–	–	–	–	–	inactive	Non-Toxic	–
–	–	–	–	–	–	CC/C(=C(\c1ccccc1)c1ccc(OCCN(C)C)cc1)c1ccccc1 [TAMOXIFEN]	–	–	–	–	–	–	–	–	inhibition in vivo at 5 mg/kg/day (4T1 [19]): 55%; Activity [20]: 4.99%
Metabolite_Detected	Metabolite_Detected	Metabolite_Detected	Metabolite_Notdetected	Metabolite_Detected	Not Active	CC(=O)OC(C)(C)/C=C/C(=O)[C@](C)(O)[C@H]1[C@H](O)C[C@@]2(C)[C@@H]3CC=C4[C@@H](C[C@H](OC(=O)N(C)CCCN(C)C(=O)CC(C)(C)C5=C(C)C(=O)C(C)=C(C)C5=O)C(=O)C4(C)C)[C@]3(C)C(=O)C[C@]12C	18.1	12.4	> 100	Stable	> 90	310	–	–	Drug uptake [7]: 8.39 µM; Drug metabolism [21]: Metabolite_Detected; inhibition in vivo at 5 mg/kg/day (4T1 [19]): 53.8%; Activity (4T1 [22]): <400 mg; Activity [23]: 6.46%; Activity [20]: 5.27%; Activity [24]: -2.49%; Drug metabolism [25]: Metabolite_Detected; TGI (4T1 [26]): Active; Drug metabolism [27]: Metabolite_Notdetected; Drug metabolism [28]: Metabolite_Detected
